Laboratory results from ChEMBL document CHEMBL1158546, “Discovery of novel and potent leukotriene B4 receptor antagonists. Part 1” (J Med Chem, 2010).
Values after ≈ are worked out from the molar mass of the structure shown.

Experiments:
[1] = target: T1, Leukotriene B4 receptor 1 (Homo sapiens, UniProt Q15722); experiment: Antagonist activity at BLT1 receptor expressed in human HL60 cells assessed as inhibition of LTB4-stimulated calcium flux after 30 mins; format: functional, cell-based, HL-60
Summary of the method: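 HL-60 cells grown in RPMI-1640 with 20% FBS were plated at 2.0 × 10^5 cells/ml with 1 μM retinoic acid. They were dye-loaded in HBSS/20 mM HEPES/5 mM probenecid (0.05% BSA in the replacement buffer) for 1 h at 37 C. Compound (5 × 10^-11 to 3 × 10^-6 M final) was added for 30 min at room temperature, then 0.5 μM LTB4. Fluorescence was read every 1.5 s for 100 s and peak increase scored as % inhibition versus DMSO control.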

Neutrophil = experiment: Inhibition of LTB4-stimulated human neutrophils migration after 30 mins by using CyQuant GR fluorescent dye; format: functional, cell-based
Summary of the method: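 Human blood neutrophils (95-97% pure, isolated over Lympholyte-poly) at 5 × 10^6 cells/mL were preincubated with compound (3 × 10^-12 to 1 × 10^-6 M final) for 30 min at 37 C. Migration toward 100 ng/mL LTB4 across a polycarbonate membrane ran 90 min at 37 C. Migrated cells were lysed with CyQuant GR and read at 480/520 nm. IC50 was taken from a sigmoidal fit of % inhibition.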

Cytochrome P450 2C19 = Cytochrome P450 2C19 (Homo sapiens, UniProt P33261); experiment: Inhibition of CYP2C19 fluorescence method; format: ADME
Summary of the method: (§1)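 Cytochrome P450 high-throughput panel (1A2, 2D6, 2C9, 2C19, 3A4) using fluorogenic substrates; IC50 reported.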

Cytochrome P450 1A2 = target: T2, Cytochrome P450 1A2 (Homo sapiens, UniProt P05177); experiment: Inhibition of CYP1A2 by fluorescence method; format: ADME; summary of the method: as §1
T2 sequence (P05177 whole entry): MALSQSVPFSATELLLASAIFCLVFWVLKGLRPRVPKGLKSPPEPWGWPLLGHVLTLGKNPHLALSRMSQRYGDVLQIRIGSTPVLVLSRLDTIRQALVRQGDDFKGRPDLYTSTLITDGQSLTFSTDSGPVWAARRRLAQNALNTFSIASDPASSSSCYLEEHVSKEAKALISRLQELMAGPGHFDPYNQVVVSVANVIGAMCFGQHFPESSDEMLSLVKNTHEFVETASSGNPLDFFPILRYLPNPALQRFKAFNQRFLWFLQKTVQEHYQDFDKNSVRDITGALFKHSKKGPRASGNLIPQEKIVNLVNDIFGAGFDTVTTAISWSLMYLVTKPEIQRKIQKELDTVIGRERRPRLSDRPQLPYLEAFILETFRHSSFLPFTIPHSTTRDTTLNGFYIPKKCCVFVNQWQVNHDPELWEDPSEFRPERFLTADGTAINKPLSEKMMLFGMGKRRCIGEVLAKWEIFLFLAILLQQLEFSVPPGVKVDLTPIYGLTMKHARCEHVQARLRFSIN

[2] = target: T1, Leukotriene B4 receptor 1; experiment: Antagonist activity at FLAG-tagged human BLT1 receptor expressed in HEK293 cells assessed as inhibition of LTB4-stimulated calcium mobilization preincubated for 10 mins before LTB4 challenge; format: functional, cell-based
Cytochrome P450 2D6 = Cytochrome P450 2D6 (Homo sapiens, UniProt P10635); experiment: Inhibition of CYP2D6 fluorescence method; format: ADME
Summary of the method: (§2)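 High-throughput CYP panel covering 1A2, 2D6, 2C9, 2C19 and 3A4, using fluorogenic substrates. IC50 was determined in μM.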

Cytochrome P450 3A4 = Cytochrome P450 3A4 (Homo sapiens, UniProt P08684); experiment: Inhibition of CYP3A4 fluorescence method; format: ADME; summary of the method: as §2
Cytochrome P450 2C9 [3] = target: T3, Cytochrome P450 2C9 (Homo sapiens, UniProt P11712); experiment: Inhibition of CYP2C9 fluorescence method; format: ADME
Cytochrome P450 2C9 [4] = target: T3, Cytochrome P450 2C9; experiment: Inhibition of CYP2C9 by LC/MS method; format: ADME
[5] = target: T4, Leukotriene B4 receptor 2 (Homo sapiens, UniProt Q9NPC1); experiment: Antagonist activity at FLAG-tagged human BLT2 receptor expressed in HEK293 cells assessed as inhibition of LTB4-stimulated calcium mobilization preincubated for 10 mins before LTB4 challenge; format: functional, cell-based
T4 sequence (Q9NPC1 whole entry): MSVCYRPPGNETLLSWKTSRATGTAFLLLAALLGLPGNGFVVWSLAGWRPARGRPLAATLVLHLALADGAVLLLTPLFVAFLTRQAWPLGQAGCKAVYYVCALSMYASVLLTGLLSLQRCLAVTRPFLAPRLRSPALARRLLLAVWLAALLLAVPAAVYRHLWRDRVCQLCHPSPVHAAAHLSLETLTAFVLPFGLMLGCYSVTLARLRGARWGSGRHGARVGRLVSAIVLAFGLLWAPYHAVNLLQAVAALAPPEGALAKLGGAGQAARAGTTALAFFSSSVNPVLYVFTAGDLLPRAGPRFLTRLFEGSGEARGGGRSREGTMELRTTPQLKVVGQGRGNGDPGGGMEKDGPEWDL

[6] = target: T5, Voltage-gated inwardly rectifying potassium channel KCNH2 (Homo sapiens, UniProt Q12809); experiment: Inhibition of human ERG expressed in CHO cells at 3 uM assessed as reduction of current amplitude
[7] = Solubility of compound in small intestinal contents in the fasted state at pH 6.5; format: ADME
Summary of the method: (§3)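 Solubility measured in simulated intestinal fluid at pH 5.0 (fed) or pH 6.5 (fasted), reported in μg/mL.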

[8] = target: T5, Voltage-gated inwardly rectifying potassium channel KCNH2; experiment: Inhibition of human ERG expressed in CHO cells assessed as reduction of current amplitude
[9] = Lipophilicity, log D of compound at pH 7.4; conditions: buffer
[10] = Solubility of compound in small intestinal contents in the fed state at pH 5; format: ADME; summary of the method: as §3
[11] = Cmax in Sprague-Dawley rat at 10 mg/kg, po; format: ADME, organism-based; set-up: dose 10 mg/kg, route oral; conditions: in vivo
Summary of the method: (§4)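 Rat single-dose PK, n = 3, with oral dosing at 10 mg/kg and intravenous dosing at 2.5 or 5 mg/kg.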

[12] = Clearance in Sprague-Dawley rat at 5 mg/kg, iv; format: ADME, organism-based; set-up: dose 5 mg/kg, route intravenous; conditions: in vivo; summary of the method: as §4
[13] = Tmax in Sprague-Dawley rat at 10 mg/kg, po; format: ADME, organism-based; set-up: dose 10 mg/kg, route oral; conditions: in vivo; summary of the method: as §4
[14] = Oral bioavailability in Sprague-Dawley rat at 10 mg/kg, po; format: ADME, organism-based; conditions: in vivo; summary of the method: as §4
[15] = Volume of distribution at steady state in Sprague-Dawley rat at 5 mg/kg, iv; format: ADME, organism-based; set-up: dose 5 mg/kg, route intravenous; conditions: in vivo, read-out: Vdss; summary of the method: as §4
[16] = Half life in Sprague-Dawley rat at 5 mg/kg, iv; format: ADME, organism-based; set-up: dose 5 mg/kg, route intravenous; conditions: in vivo; summary of the method: as §4
[17] = Half life in Sprague-Dawley rat at 10 mg/kg, po; format: ADME, organism-based; set-up: dose 10 mg/kg, route oral; conditions: in vivo; summary of the method: as §4
[18] = Homo sapiens, Neutrophil, 0.5 h, read-out: IC50

T3 sequence (P11712 whole entry): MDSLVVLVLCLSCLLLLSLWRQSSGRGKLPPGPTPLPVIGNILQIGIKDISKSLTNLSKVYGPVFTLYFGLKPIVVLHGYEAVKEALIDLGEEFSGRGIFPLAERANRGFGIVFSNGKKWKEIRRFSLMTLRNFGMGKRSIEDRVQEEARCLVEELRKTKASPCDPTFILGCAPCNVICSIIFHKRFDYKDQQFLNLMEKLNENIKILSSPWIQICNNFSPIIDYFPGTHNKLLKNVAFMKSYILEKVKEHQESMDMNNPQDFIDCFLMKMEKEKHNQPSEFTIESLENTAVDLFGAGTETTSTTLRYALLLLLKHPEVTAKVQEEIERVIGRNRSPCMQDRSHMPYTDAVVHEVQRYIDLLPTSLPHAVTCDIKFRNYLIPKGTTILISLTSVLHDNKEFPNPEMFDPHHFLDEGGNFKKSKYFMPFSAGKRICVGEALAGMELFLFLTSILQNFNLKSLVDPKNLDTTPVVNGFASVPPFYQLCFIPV
T1 sequence (Q15722 whole entry): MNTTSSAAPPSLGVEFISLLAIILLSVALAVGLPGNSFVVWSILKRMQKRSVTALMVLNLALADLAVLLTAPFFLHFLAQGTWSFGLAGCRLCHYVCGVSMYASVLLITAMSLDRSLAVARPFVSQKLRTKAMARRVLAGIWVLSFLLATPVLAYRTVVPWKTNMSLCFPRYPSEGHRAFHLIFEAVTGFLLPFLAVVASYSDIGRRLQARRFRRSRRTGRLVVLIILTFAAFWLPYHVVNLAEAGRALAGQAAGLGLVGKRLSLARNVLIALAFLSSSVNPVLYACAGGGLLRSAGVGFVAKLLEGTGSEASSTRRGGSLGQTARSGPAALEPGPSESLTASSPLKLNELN
T5 sequence (Q12809 whole entry): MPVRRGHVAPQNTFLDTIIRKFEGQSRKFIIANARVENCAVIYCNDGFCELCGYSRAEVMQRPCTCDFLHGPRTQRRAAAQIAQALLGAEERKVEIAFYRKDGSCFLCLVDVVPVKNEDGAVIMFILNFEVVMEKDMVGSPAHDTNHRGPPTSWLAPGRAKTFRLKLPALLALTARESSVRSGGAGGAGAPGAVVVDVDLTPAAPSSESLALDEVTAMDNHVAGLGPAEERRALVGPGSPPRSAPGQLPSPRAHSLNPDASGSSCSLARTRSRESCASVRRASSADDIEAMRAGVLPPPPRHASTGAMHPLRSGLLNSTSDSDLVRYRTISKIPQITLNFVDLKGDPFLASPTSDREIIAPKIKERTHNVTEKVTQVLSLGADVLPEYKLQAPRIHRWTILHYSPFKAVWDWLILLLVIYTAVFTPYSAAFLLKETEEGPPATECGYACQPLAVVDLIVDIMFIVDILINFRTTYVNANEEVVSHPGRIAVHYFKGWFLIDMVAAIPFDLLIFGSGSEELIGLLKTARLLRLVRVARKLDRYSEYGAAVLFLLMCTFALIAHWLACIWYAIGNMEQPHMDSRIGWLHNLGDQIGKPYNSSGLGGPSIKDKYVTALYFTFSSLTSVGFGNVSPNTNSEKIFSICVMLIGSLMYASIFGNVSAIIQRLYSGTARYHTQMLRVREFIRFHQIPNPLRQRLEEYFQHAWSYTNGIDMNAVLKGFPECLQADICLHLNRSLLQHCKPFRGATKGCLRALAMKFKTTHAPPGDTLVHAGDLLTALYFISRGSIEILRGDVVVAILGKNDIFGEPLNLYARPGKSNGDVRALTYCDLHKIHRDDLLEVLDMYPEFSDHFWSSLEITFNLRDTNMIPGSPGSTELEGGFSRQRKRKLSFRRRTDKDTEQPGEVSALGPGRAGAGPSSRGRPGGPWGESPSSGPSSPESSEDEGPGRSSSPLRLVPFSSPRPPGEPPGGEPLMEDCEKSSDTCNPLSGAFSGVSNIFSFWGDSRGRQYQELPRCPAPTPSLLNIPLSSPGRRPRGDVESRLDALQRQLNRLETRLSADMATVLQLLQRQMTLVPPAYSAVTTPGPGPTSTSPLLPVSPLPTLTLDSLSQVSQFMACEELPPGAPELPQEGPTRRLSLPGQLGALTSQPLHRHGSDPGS
Chain of Cytochrome P450 2C19 (P33261 whole entry): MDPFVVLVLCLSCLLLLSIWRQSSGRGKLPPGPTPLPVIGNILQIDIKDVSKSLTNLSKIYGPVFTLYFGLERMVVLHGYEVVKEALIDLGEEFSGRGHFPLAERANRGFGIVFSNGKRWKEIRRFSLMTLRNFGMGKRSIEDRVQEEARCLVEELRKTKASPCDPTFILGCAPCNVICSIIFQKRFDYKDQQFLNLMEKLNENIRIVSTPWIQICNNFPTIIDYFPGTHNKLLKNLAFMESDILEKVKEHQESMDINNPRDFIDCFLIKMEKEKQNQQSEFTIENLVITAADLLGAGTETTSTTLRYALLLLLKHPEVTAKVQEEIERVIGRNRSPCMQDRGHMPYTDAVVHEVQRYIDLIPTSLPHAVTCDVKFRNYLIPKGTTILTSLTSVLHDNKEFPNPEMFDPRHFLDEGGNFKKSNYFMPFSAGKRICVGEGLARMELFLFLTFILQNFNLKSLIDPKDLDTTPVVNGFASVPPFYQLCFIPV
Chain of Cytochrome P450 2D6 (P10635 whole entry): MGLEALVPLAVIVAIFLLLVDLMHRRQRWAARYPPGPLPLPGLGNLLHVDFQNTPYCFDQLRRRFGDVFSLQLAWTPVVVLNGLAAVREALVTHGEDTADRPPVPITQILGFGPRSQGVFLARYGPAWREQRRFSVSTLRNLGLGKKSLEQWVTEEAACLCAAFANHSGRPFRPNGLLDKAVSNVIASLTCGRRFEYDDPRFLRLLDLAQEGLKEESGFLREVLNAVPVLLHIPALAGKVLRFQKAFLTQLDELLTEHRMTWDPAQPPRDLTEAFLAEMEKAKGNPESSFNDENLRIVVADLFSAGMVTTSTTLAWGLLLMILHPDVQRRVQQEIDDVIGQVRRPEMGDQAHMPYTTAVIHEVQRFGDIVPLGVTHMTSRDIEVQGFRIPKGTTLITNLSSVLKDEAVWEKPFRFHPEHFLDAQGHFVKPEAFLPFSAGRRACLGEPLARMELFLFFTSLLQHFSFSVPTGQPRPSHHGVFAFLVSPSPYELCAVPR
Chain of Cytochrome P450 3A4 (P08684 whole entry): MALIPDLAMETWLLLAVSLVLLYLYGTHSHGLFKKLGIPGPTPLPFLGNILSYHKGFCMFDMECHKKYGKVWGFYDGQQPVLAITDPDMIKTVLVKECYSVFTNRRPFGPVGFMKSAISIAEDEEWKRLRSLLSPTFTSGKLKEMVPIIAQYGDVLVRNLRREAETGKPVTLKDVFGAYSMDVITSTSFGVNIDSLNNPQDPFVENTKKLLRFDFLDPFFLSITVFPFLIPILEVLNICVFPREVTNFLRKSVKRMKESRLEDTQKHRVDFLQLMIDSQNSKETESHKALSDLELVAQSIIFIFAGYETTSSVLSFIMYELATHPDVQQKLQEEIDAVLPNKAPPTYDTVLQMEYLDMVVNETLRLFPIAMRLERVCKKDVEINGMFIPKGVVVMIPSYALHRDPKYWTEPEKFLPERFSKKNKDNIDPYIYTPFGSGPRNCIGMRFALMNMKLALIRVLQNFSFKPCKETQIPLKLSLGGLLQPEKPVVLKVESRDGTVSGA

CCc1cc(C(C)=O)c(O)cc1OCCCCCC(C)(C)c1nn[nH]n1 [LY-255283]
IC50 ([1]; hl-60): Not Active | IC50 (Neutrophil; neutrophil): Not Active

O=C(O)CCCOc1cccc(CCCCCCOc2cc(-c3ccncc3)cc(-c3ccc4c(c3)OCO4)c2)c1CCC(=O)O
IC50 ([1]; read-out: IC50): 0.22 nM | IC50 (Neutrophil; [18]): 0.1 nM

O=C(O)CCCOc1cccc(CCCCCCOc2cc(-c3cccc(F)c3)cc(-c3ccc4[nH]ccc4c3)c2)c1CCC(=O)O
IC50 ([1]; read-out: IC50): 14 nM

O=C(O)CCCOc1cccc(CCCCCCOc2cc(-c3cncnc3)cc(-c3ccsc3)c2)c1CCC(=O)O
IC50 ([1]; read-out: IC50): 0.39 nM | IC50 (Neutrophil; [18]): 20 nM

O=C(O)CCCOc1cccc(CCCCCCOc2cc(-c3ccc(F)cc3)cc(-c3ccc(F)cc3)c2)c1CCC(=O)O
IC50 ([1]; read-out: IC50): 8.5 nM

COc1ccc(-c2cc(OCCCCCCc3cccc(OCCCC(=O)O)c3CCC(=O)O)cc(-c3ccc(OC)cc3)c2)cc1
IC50 ([1]; read-out: IC50): 31.1 nM

O=C(O)CCCOc1cccc(CCCCCCOc2cc(-c3ccc4c(c3)OCO4)cc(-c3ccc4c(c3)OCO4)c2)c1CCC(=O)O
IC50 ([1]; read-out: IC50): 5.39 nM

O=C(O)CCCOc1cccc(CCCCCCOc2cc(-c3ccccc3)cc(-c3ccccc3)c2)c1CCC(=O)O
IC50 (Cytochrome P450 2C19): > 7500 nM | IC50 (Cytochrome P450 1A2): > 7500 nM | IC50 [2]: 38.5 nM | IC50 (Cytochrome P450 2D6): > 7500 nM | IC50 (Cytochrome P450 3A4): > 7500 nM | IC50 ([1]; read-out: IC50): 0.21 nM | IC50 (Cytochrome P450 2C9 [3]): > 50000 nM | IC50 (Cytochrome P450 2C9 [4]): > 12500 nM | IC50 [5]: 628 nM | INH [6]: Not Active | solubility [7]: 27.3 µg/mL (≈ 47 µM) | IC50 [8]: > 3000 nM | logD [9]: 0.7 | solubility [10]: 338 µg/mL (≈ 582 µM)

O=C(O)CCCOc1cccc(CCCCCCOc2cc(-c3ccncc3)cc(-c3ccncc3)c2)c1CCC(=O)O
Cmax [11]: 310 nM | clearance [12]: 28.1 mL/min/kg | Tmax [13]: 5 h | IC50 (Cytochrome P450 2C19): > 7500 nM | IC50 (Cytochrome P450 1A2): > 7500 nM | IC50 [2]: 71 nM | bioavailability [14]: 10% | Vd [15]: 1.55 L/kg | IC50 (Cytochrome P450 2D6): > 7500 nM | IC50 (Cytochrome P450 3A4): > 7500 nM | IC50 ([1]; read-out: IC50): 0.07 nM | IC50 (Cytochrome P450 2C9 [3]): 340 nM | half-life [16]: 4.52 h | half-life [17]: 4.52 h | IC50 (Cytochrome P450 2C9 [4]): 900 nM | IC50 [5]: 143 nM | INH [6]: Not Active | solubility [7]: 22.7 µg/mL (≈ 39 µM) | logD [9]: 1.78 | solubility [10]: 61 µg/mL (≈ 105 µM)

O=C(O)CCCOc1cccc(CCCCCCOc2cc(-c3ccc4c(c3)OCCO4)cc(-c3ccc4c(c3)OCCO4)c2)c1CCC(=O)O
IC50 ([1]; read-out: IC50): 140 nM

O=C(O)CCCOc1cccc(CCCCCCOc2cc(-c3cncnc3)cc(-c3ccc4c(c3)OCO4)c2)c1CCC(=O)O
IC50 ([1]; read-out: IC50): 0.38 nM | IC50 (Neutrophil; [18]): 0.2 nM
